Consider 16 molecules from ChEMBL document CHEMBL1127858, “Synthesis and evaluation of the anti-HIV activity of aza and deaza analogues of isoddA and their phosphates as prodrugs” (J Med Chem, 1994).

For assay [1], the system named is MT4. The assay can be described thus: Effective concentration required to achieve 50% protection of MT-4 cells against cytopathic effect of HIV-1 (4 days). Type of assay: functional, cell-based. The settings on record: Homo sapiens, MT4, 96 h. The procedure, abridged: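 MT-4 cells (1 × 10⁴ per well, RPMI with 10% FCS) with various compound concentrations, infected with 100 CCID50 of HIV-1 IIIB from persistently infected H9/IIIB supernatant. After 4 days at 37 °C, viable cells read by MTT. EC50 is the dose giving 50% protection from virus cytopathicity. Mean of three independent experiments. Cytotoxicity run in parallel.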

The subject of assay [2] is MT4. The assay can be described thus: Concentration required to reduce the viability of mock-infected MT-4 cells by 50% (4 days). The assay is classed as functional. The settings on record: Homo sapiens, MT4, 96 h. The procedure, abridged:
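Mock-infected MT-4 cells (1 × 10⁴ per well) in RPMI with 10% FCS, exposed to a range of compound concentrations and incubated 4 days at 37 °C. Viable cells counted by MTT. CC50 is the dose cutting viability by 50%. Mean of three independent experiments. Cultures were checked periodically for mycoplasma.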

The test system of assay [3] is MT4. The assay can be described thus: Effective concentration required to achieve 50% protection of MT-4 cells against cytopathic effect of HIV-2 (8 days). Type of assay: functional, cell-based. Conditions: Homo sapiens, MT4, 192 h. The procedure, abridged: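 MT-4 cells (1 × 10⁴ per well, RPMI with 10% FCS) with various compound concentrations, infected with 100 CCID50 of HIV-2 CBL 20 from persistently infected CEM supernatant. Viable cells read by MTT. EC50 is the dose giving 50% protection from virus cytopathicity. Mean of three independent experiments.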
Background: Protection from cytopathic effect is a common read-out in antiviral testing.

Assay [4] can be described thus: Ratio of CC50 value that of EC50 value(HIV-1). The assay is classed as functional. The procedure, abridged:
(§1)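 Selectivity index as the CC50/EC50 ratio. CC50 comes from mock-infected MT-4 viability by MTT. EC50 comes from MTT-measured protection of MT-4 cells infected with 100 CCID50 of HIV-1 IIIB or HIV-2 CBL 20. Data are means of three experiments.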

Assay [5] is described as follows: Ratio of CC50 value that of EC50 value(HIV-2). Type of assay: functional. The procedure, abridged: as §1

As usually defined, the EC50 is the concentration giving half of the maximal effect. For orientation: CC50 means the concentration at which the toxic effect on the cells reaches its halfway point. Low values mean harm at low concentration, high ones better tolerance by the cells. In the case of `Nc1ncnc2c1nnn2C1COC(COP(=O)(OCC(Cl)(Cl)Cl)OCC(Cl)(Cl)Cl)C1` (configuration not stated), the EC50 in assay [1] and in assay [3] was more than 92 µM each time. In addition, the midpoint of cytotoxicity in assay [2], the CC50, lay at 92 µM.

With `Nc1ccnc2c1nnn2C1COC(COP(=O)(OCC(Cl)(Cl)Cl)OCC(Cl)(Cl)Cl)C1` (configuration not stated), the EC50 in assay [1] and in assay [3] was more than 100 µM each time. Also, the CC50 in assay [2] was more than 100 µM.

Regarding `Nc1nccc2c1nnn2C1COC(COP(=O)(OCC(Cl)(Cl)Cl)OCC(Cl)(Cl)Cl)C1` (configuration not stated), the EC50 in assay [1] and in assay [3] was more than 173 µM throughout. In assay [2], this molecule had a CC50 of more than 173 µM.

On to `Nc1nccc2c1ncn2C1COC(COP(=O)(OCC(Cl)(Cl)Cl)OCC(Cl)(Cl)Cl)C1` (configuration not stated), for which the EC50 in assay [1] and in assay [3] was more than 34 µM in each case. This molecule also returned a CC50 in assay [2] of 34 µM.

With `Nc1ccnc2c1nnn2C1COC(CO)C1` (configuration not stated), the EC50 in assay [1] and in assay [3] was more than 425 µM throughout. Besides, the CC50 in assay [2] is more than 425 µM.

On to `Nc1ccnc2c1ncn2C1COC(CO)C1` (configuration not stated), for which the EC50 in assay [1] and in assay [3] was more than 425 µM throughout. Also, in assay [2], the CC50 is more than 425 µM.

On to `Nc1ncnc2c1nnn2C1COC(CO)C1` (configuration not stated), for which the EC50 in assay [1] and in assay [3] was more than 425 µM throughout. This molecule also registered a CC50 in assay [2] of more than 425 µM.

As for `COC(=O)C(C)NP(=O)(OCC1CC(n2nnc3c(N)ncnc32)CO1)Oc1ccccc1` (configuration not stated), the EC50 in assay [1] is 17 µM; in assay [3], 105 µM. Also, the Ratio in assay [4] turned out to be 8.5; in assay [5], 1.4. The same molecule came in with a CC50 in assay [2] of 146 µM.

Turning to `Nc1ncnc2c1ncn2[C@H]1CO[C@@H](CO)C1`, the values for the EC50 in assay [1] and in assay [3] were 21 µM and 32 µM, respectively. Further, the Ratio in assay [4] is more than 20; in assay [5] it was more than 13. The CC50 in assay [2] is more than 425 µM.

In the case of `Nc1ccnc2c1ncn2C1COC(COP(=O)(OCC(Cl)(Cl)Cl)OCC(Cl)(Cl)Cl)C1` (configuration not stated), the EC50 in assay [1] and in assay [3] was more than 100 µM in each case. Further, the CC50 in assay [2] was more than 100 µM.

As for `COC(=O)C(C)NP(=O)(OCC1CC(n2cnc3c(N)ncnc32)CO1)Oc1ccccc1` (configuration not stated), the EC50 in assay [1] amounted to 0.06 µM; in assay [3], 0.04 µM. Further, the Ratio in assay [4] stood at 48; in assay [5], 65. In assay [2], this molecule gave a CC50 of 2.9 µM.

Regarding `Nc1nccc2c1nnn2C1COC(CO)C1` (configuration not stated), the EC50 in assay [1] and in assay [3] was more than 425 µM throughout. This molecule returned a CC50 in assay [2] of more than 425 µM.

Turning to `Cc1cn([C@H]2C[C@H](N=[N+]=[N-])[C@@H](CO)O2)c(=O)[nH]c1=O` [ZIDOVUDINE], the results for the EC50 in assay [1] and in assay [3] were 0.01 µM and 0.04 µM, respectively. Moreover, the CC50 in assay [2] was more than 80 µM.

Take `Nc1ncnc2c1ncn2C1COC(COP(=O)(OCC(Cl)(Cl)Cl)OCC(Cl)(Cl)Cl)C1` (configuration not stated): the EC50 in assay [1] is 87 µM; in assay [3] it was more than 173 µM. Also, in assay [4], the Ratio is more than 2. For the same molecule, the CC50 in assay [2] was not below 173 µM.

Take `Nc1nccc2c1ncn2C1COC(CO)C1` (configuration not stated): the EC50 in assay [1] and in assay [3] was more than 425 µM throughout. The molecule further displayed a CC50 in assay [2] of more than 425 µM.

As to `O=c1[nH]cnc2c1ncn2[C@H]1CC[C@@H](CO)O1` [DIDANOSINE], the EC50 worked out at 10 µM in assay [1] and 11 µM in assay [3]. Moreover, the Ratio in assay [4] was more than 42; in assay [5] it was more than 38. The molecule also yielded a CC50 in assay [2] of more than 425 µM.
